The target of data set [1] is T1, 3-hydroxy-3-methylglutaryl-coenzyme A reductase (Homo sapiens, UniProt P04035).
T1 sequence (P04035 whole entry): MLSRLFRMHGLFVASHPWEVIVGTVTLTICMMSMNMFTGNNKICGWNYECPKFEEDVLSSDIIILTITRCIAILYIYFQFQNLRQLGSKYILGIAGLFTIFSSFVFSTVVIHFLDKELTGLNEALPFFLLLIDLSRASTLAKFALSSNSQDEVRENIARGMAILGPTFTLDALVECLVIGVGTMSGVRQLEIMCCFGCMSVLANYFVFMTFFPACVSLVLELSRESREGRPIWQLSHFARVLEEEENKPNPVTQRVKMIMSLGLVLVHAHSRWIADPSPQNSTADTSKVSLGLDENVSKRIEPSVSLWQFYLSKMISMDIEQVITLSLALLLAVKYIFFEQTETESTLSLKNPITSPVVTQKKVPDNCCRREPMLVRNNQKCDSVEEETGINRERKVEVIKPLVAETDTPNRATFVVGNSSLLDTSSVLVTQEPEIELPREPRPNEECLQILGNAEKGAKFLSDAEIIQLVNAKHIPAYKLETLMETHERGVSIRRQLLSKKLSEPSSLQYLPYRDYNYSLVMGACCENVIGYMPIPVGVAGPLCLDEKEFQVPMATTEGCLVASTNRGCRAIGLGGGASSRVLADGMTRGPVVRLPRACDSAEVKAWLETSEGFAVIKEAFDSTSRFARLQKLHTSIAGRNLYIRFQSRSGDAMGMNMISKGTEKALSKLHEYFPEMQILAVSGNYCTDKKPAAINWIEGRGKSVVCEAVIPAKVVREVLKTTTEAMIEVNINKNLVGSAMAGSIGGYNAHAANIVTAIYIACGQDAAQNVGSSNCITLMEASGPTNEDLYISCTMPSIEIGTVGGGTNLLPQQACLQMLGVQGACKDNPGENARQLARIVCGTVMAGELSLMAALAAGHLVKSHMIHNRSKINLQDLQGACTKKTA
The data set is described as follows: (§1) Induction of degradation of Flag-tagged human HMGCR-dCat-ELuc membrane domain (1 to 499 residues) expressed in HEK293 cells assessed as reduction in HMGCR-dCat-Eluc protein level after 4 hrs by luciferase reporter assay. It counts as cell-based. The method, boiled down:
(§2)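 HEK293 cells stably expressing HMGCR-dCat-ELuc (FLAG-tagged membrane domain, residues 1-499, emerald luciferase) in DMEM/10% FBS. Compound treatment 4 h, then remaining fusion quantified by luciferase luminescence. Normalized to 0.1% DMSO vehicle as % of control. EC50 given as mean ± SD of more than three independent dose-response experiments.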

For data set [2], the system named is HEK293. The data set is described as follows: Cytotoxicity against human HEK293 cells assessed as cell viability at 0.01 to 10 uM incubated for 4 hrs by CytoRed viability assay. The class given is cell-based. As to conditions: hek293, 4 h, dose 0.01-10 µM. The method, boiled down: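 CytoRed esterase-based viability read in the same wells as the 4 h HMGCR-dCat-ELuc stable HEK293 degradation assay, just before luciferase measurement.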

In data set [3] the target is T2, 3-hydroxy-3-methylglutaryl-coenzyme A reductase (Homo sapiens) (UniProt P04035).
T2 sequence (whole entry): T1 sequence (P04035 whole entry)
The data set is described as follows: Induction of degradation of Flag-tagged human HMGCR-dCat-ELuc membrane domain (1 to 499 residues) expressed in HEK293 cells assessed as reduction in HMGCR-dCat-Eluc protein level at 10 uM after 4 hrs by luciferase reporter assay. The class given is cell-based. Put shortly: as §2
On the technique in general: A reporter such as luciferase makes a cellular process visible.

The target of data set [4] is T2, 3-hydroxy-3-methylglutaryl-coenzyme A reductase (Homo sapiens). The description is as §1. The class given is cell-based. Put shortly:
as §2

Data set [5] deals with HEK293. The data set can be described thus: Cytotoxicity against human HEK293 cells assessed as reduction in cell viability at 10 uM incubated for 4 hrs by CytoRed viability assay. The class given is cell-based. As to conditions: hek293, 4 h. Put shortly: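 HEK293 cells stably expressing HMGCR-dCat-ELuc (HMGCR residues 1-499 with FLAG tag and emerald luciferase) are grown in DMEM with 10% FBS and penicillin-streptomycin at 5% CO2. Cells are dosed for 4 h. CytoRed, which reads cellular esterase activity, is measured in the same wells just before the luciferase read. The vehicle is 0.1% DMSO.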

Data set [6] has as its target T3, Insulin-induced gene 1 protein (Homo sapiens) (UniProt O15503).
T3 sequence (whole entry): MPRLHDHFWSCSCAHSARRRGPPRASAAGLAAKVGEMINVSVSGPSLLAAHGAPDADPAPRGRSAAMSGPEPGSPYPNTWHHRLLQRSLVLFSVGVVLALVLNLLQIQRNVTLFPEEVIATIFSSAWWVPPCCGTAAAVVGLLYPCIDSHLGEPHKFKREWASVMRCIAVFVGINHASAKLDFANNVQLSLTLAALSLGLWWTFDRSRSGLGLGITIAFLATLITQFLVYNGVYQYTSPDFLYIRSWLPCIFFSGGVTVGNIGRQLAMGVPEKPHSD
The data set is described as follows: Binding affinity to FLAG/myc-tagged Insig1 transfected in HEK293 cell membrane co-transfected with Flag-tagged human HMGCR-dCat-Eluc membrane domain (1 to 499 residues) at 20 uM preincubated for 30 mins followed by irradiation with UV light for 3 mins by immunoprecipitation analysis. It counts as cell membranes.

The target of data set [7] is T2, 3-hydroxy-3-methylglutaryl-coenzyme A reductase (Homo sapiens). The data set can be described thus: Binding affinity to Flag-tagged human HMGCR-dCat-ELuc membrane domain (1 to 499 residues) transfected in HEK293 cell membrane co-transfected with p-CMV-Insig1-myc-FLAG at 20 uM preincubated for 30 mins followed by irradiation with UV light for 3 mins in presence of 50 to 200 uM SRP3042 by immunoprecipitation analysis. The class given is cell membranes.

The target is the same in data set [8]. The data set is described as follows: Binding affinity to Flag-tagged human HMGCR-dCat-ELuc membrane domain (1 to 499 residues) transfected in HEK293 cell membrane co-transfected with p-CMV-Insig1-myc-FLAG at 20 uM preincubated for 30 mins followed by irradiation with UV light for 3 mins by immunoprecipitation analysis. It counts as cell membranes.

Active and inactive are the calls of the source. The calls are words filed in the database; no cut-off is given here.

From ChEMBL document CHEMBL4725260, “Bisphosphonate esters interact with HMG-CoA reductase membrane domain to induce its degradation” (Bioorg Med Chem, 2020) come the findings set out here.

For orientation: EC50 means the concentration giving half of the maximal effect. Regarding `C#CCOP(=O)(OC(C)C)C(Cc1cc(C(C)(C)C)nc(C(C)(C)C)c1)P(=O)(OC(C)C)OC(C)C` (stereo not drawn), in data set [1] (read-out: EC50), the concentration for a half-maximal effect (EC50) was found to be 633 nM. In addition, the Activity entry in the data set with HEK293 [2] is on record as “Non-Toxic”.
The like results for `CCOP(=O)(OCC)C(Cc1cc(C(C)(C)C)c(O)c(C(C)(C)C)c1)P(=O)(OCC)OCC` were, in that order, 2770 nM and “Non-Toxic”.
Turning to `C#Cc1cc(CC(P(=O)(OC(C)C)OC(C)C)P(=O)(OC(C)C)OC(C)C)cc(N=[N+]=[N-])c1`, the EC50 entry in data set [1] (hek293) is listed as “Not Active”. Further, the result in data set [3] was inactive. Further, the Activity result in the data set with HEK293 [2] was “Non-Toxic”.
In the case of `CC(C)OP(=O)(OC(C)C)C(Cc1cc(C(C)(C)C)nc(C(C)(C)C)c1)P(=O)(OC(C)C)OC(C)C`, the concentration giving a half-maximal response (EC50) in data set [1] (read-out: EC50) is 153 nM. Also, the Activity entry in data set [4] is “Dose-dependent effect”; in the data set on HEK293 [2] it was “Non-Toxic”.
For `C#Cc1cc(CC(P(=O)(OC(C)C)OC(C)C)P(=O)(OC(C)C)OC(C)C)cc(C(C)(C)C)c1`, the concentration giving a half-maximal response (EC50) in data set [1] (read-out: EC50) is 3540 nM. Besides, the Activity result in the data set with HEK293 [2] is reported as “Non-Toxic”.
For `CC(C)OP(=O)(OC(C)C)C(Cc1cc(N=[N+]=[N-])cc(C(C)(C)C)c1)P(=O)(OC(C)C)OC(C)C`, in that order: 1660 nM and “Non-Toxic”.
For `C#CCCOP(=O)(OC(C)C)C(Cc1cc(C(C)(C)C)nc(C(C)(C)C)c1)P(=O)(OC(C)C)OC(C)C` (stereo not drawn), in that order: 795 nM and “Non-Toxic”.
The like results for `CCOP(=O)(OCC)C(=Cc1cc(C(C)(C)C)cc(C(C)(C)C)c1)P(=O)(OCC)OCC` were, in that order, 1160 nM and “Non-Toxic”.
Turning to `CC(C)OP(=O)(OC(C)C)C(Cc1cc(I)cc(C(C)(C)C)c1)P(=O)(OC(C)C)OC(C)C`, in data set [1] (read-out: EC50), the EC50 was 1460 nM. Besides, the Activity result in the data set with HEK293 [2] is reported as “Non-Toxic”.
Consider `CC(C)OP(=O)(OC(C)C)C(Cc1cc(C(C)(C)C)cc(C(C)(C)C)c1)P(=O)(OC(C)C)OC(C)C`, for which, in data set [1] (read-out: EC50), the EC50 stood at 317 nM. Further, in the data set on HEK293 [2], the Activity entry was “Non-Toxic”.
`CCOP(=O)(OCC)C(=Cc1cc(C(C)(C)C)c(O)c(C(C)(C)C)c1)P(=O)(OCC)OCC`: the EC50 in data set [1] (read-out: EC50) was 1100 nM. For the same compound, the Activity result in the data set with HEK293 [5] is “Toxic”.
For the compound `CC(C)OP(=O)(OC(C)C)C(=Cc1cc(C(C)(C)C)c(O)c(C(C)(C)C)c1)P(=O)(OC(C)C)OC(C)C`, the 50% effective concentration (EC50) in data set [1] (read-out: EC50) amounted to 1340 nM. Besides, in the data set with HEK293 [5], the Activity entry was “Toxic”.
In the case of `CCOP(=O)(OCC)C(=Cc1ccc(O)cc1)P(=O)(OCC)OCC`, the EC50 entry in data set [1] (hek293) is recorded as “Not Active”. The result in data set [3] was inactive. Further, in the data set with HEK293 [2], the Activity result was “Non-Toxic”.
In the case of `CC(C)OP(=O)(O)C(Cc1cc(C(C)(C)C)nc(C(C)(C)C)c1)P(=O)(OC(C)C)OC(C)C` (stereo not drawn), in data set [1] (hek293), the EC50 entry is reported as “Not Active”. Also, in data set [3], the outcome was inactive. In the data set on HEK293 [2], the Activity entry is given as “Non-Toxic”.
For `CCOP(=O)(OCC)C(=Cc1ccc(O)c(C(C)(C)C)c1)P(=O)(OCC)OCC`, in that order: “Not Active”, “inactive” and “Non-Toxic”.
On to `CC(C)OP(=O)(OC(C)C)C(Cc1cc(C(C)(C)C)c(O)c(C(C)(C)C)c1)P(=O)(OC(C)C)OC(C)C` [APOMINE], for which the concentration for a half-maximal effect (EC50) in data set [1] (read-out: EC50) stood at 876 nM. The Activity entry in the data set with HEK293 [2] was “Non-Toxic”.
With `C#CCCC1(CCOP(=O)(OC(C)C)C(Cc2cc(C(C)(C)C)nc(C(C)(C)C)c2)P(=O)(OC(C)C)OC(C)C)N=N1` (stereo not drawn), the concentration for a half-maximal effect (EC50) in data set [1] (read-out: EC50) was determined as 417 nM. The Activity entry in data set [4] was “Dose-dependent effect”; in the data set on HEK293 [2], “Non-Toxic”. Moreover, the outcome in data set [6] and in data set [7] was inactive. Moreover, the result in data set [8] was Active.
